Test results from publication PMC5624507 (Advanced functional materials, 2017).
Bridge positions count the residues as written; N and C are the ends. Peptide text beside a SMILES is read from it.

Legend:
CD13 (aminopeptidase N) = CD13 (aminopeptidase N) (Homo sapiens, UniProt P15144); assay: CD13 enzyme inhibition / steady-state enzyme kinetic analysis; format: biochemical; conditions: for inhibition model (affected Km, but not Vmax of CD13): steady-state kinetics, double reciprocal plot; for effect of glycine N-methylation of the named peptide on CD13 inhibition: methylated vs non-methylated peptide
Method in brief: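 Enzyme inhibition was run with methylated and non-methylated peptides. IC50 is the peptide concentration inhibiting 50% of activity, from independent experiments each in duplicate. For steady-state kinetics, initial velocity was measured across varied substrate and peptide amounts and plotted as V versus substrate and as double-reciprocal plots. Ki came from two independent experiments (mean ± SE).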

CD13 = CD13 (Homo sapiens, UniProt P15144); assay: MS analysis of peptides after incubation with CD13; format: biochemical; conditions: 40 min incubation with CD13, peptide 30 µM
Method in brief: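 Peptides were incubated with or without CD13 (the no-enzyme incubation served as control), then analysed by MS.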

[1] = system: CD13+ endothelial cells (HUVEC); assay: Binding of peptide-Qdot605 nanoparticles to cultured HUVEC; format: cell-based, human; conditions: peptide coupled to Qdot605 fluorescent nanoparticles, 6 nM, 2 h
Method in brief: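 The control was nanoparticles activated with sulfo-SMCC but lacking peptide. Cell-bound Qdots (red) were imaged by fluorescence microscopy at 400X, with DAPI nuclear counterstain.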

[2] = format: physicochemical; conditions: 37 °C, 0.1 M ammonium bicarbonate, pH 8.5, 16 or 42 h
αvβ3 integrin = αvβ3 integrin (Homo sapiens, UniProt P05106+P06756); assay: Integrin binding assay; conditions: after 16 h of incubation in 0.1 M ammonium bicarbonate pH 8.5, 37 °C; competitive ELISA
[3] = physiological solutions; cited from earlier work

For N=C(N)NCCC[C@@H]1NC(=O)CNC(=O)[C@H](CC(N)=O)NC(=O)[C@@H](N)CSSC[C@@H](C(=O)O)NC1=O [CNGRC, reference compound] (H-CNGRC-OH; disulfide 1-5; N-terminus and C-terminus assumed), the Ki (CD13 (aminopeptidase N)) was 134 ± 28 µM and the “inhibition model (affected Km, but not Vmax of CD13)” value (CD13 (aminopeptidase N)) was “competitive inhibition”.

In the case of N=C(N)NCCC[C@@H]1NC(=O)CNC(=O)[C@H](CC(N)=O)NC(=O)CNC(=O)[C@H](CS)NC(=O)CNC1=O [N1, c[CGNGRG]] (cyclo(CGNGRG)), the “change in molecular mass upon incubation with CD13 (peptide cleavage)” value (CD13) is reported as “No change”, the “binding to CD13+ endothelial cells (HUVEC)” value [1] is reported as “could bind” and the “asparagine deamidation (change of molecular mass by MS)” value [2] is reported as “complete deamidation”. For the same molecule, the “binding to αvβ3 integrin after incubation” value (αvβ3 integrin) was “could bind”, the Ki (CD13 (aminopeptidase N)) was 12.4 ± 5.4 µM and the “effect of glycine N-methylation of the named peptide on CD13 inhibition” value (CD13 (aminopeptidase N)) was “did not impair CD13 binding”. For the same molecule, the “inhibition model (affected Km, but not Vmax of CD13)” value (CD13 (aminopeptidase N)) was “competitive inhibition”.

For CNGRCG, the “half-life (deamidation)” value [3] is given as 3 to 5 h.

In the case of cyclo(CNGRGG) [N3], the “binding to αvβ3 integrin after incubation” value (αvβ3 integrin) is reported as “could bind” and the “effect of glycine N-methylation of the named peptide on CD13 inhibition” value (CD13 (aminopeptidase N)) is reported as “reduction of inhibitory potency”.
